TbMetRS inhib = blocks T. brucei methionyl-tRNA synthetase activity; purified T. brucei MetRS, ATP depletion, Kinase-Glo luminescence; inhibition, % at 11.9 µM; 360,000 tested, 0.4% active; AID 624268;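 active means inhibition above a per-plate cutoff of the control wells' mean inhibition plus 3 SD, cut at about 5.5% in these data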
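technique = Kinase-Glo luminescence, ATP depletion format | system = purified MetRS (methionyl-tRNA synthetase) enzyme from Trypanosoma brucei | timing = 15 min preincubation, 2 h reaction, all 25 °C | evaluation = percent inhibition versus plate control medians | dosing = single dose, 11.9 µM final nominal, 0.9% final DMSO | also added = substrates ATP, L-methionine and bulk Escherichia coli tRNA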
NadD block = blocks S. aureus nicotinate mononucleotide adenylyltransferase | purified NadD enzyme, colorimetric absorbance read-out | inhibition, % at 20 µM | 360,000 tested, 0.78% active | AID 602399; in the data active means inhibition above about 26%
Pemphigus Ab inh = blocks pemphigus antibody binding to human desmoglein-3; P32926; DSG3-coupled beads, scFv-anti-DSG3-GFP binding, flow cytometry; active compounds read low; binding (percent of control), % at 10 µM; 310,000 tested, 0.48% active; AID 588358;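 active means binding more than 3 SD below its plate's average and above zero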;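 further: hits lower antibody fragment binding to DSG3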
Rce1 inh = yeast Ras-converting enzyme inhibition. 290,000 tested, 0.27% active. yeast membranes, quenched prenylated peptide cleavage fluorescence. Q03530. calls only;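 active means fall in fluorescence gain of 50% or more versus controls, with final raw signal at or below 3038400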
HCV core dimer = HCV core protein dimerization inhibition; TR-FRET GST/Flag-core106 dimerization, 1536-well; inhibition, % at 5 µM; 300,000 tested, 0.33% active; AID 1899;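 active means inhibition above the mean of all tested compounds plus 3 SD, set per screening campaign, cut at about 45% in these data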
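System – GST-tagged and Flag-tagged HCV core protein residues 1-106 · Repeats – one well for each compound · Technique – TR-FRET 671 and 617 nm emission · Doses – one concentration, 5 µM, in 0.5% DMSO · Times – 4 h, 22.5 °C incubation · Also added – Eu donor and XL665 acceptor anti-tag antibodies · Measure – percent inhibition of core106 dimerization signal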
NadD conf = NadD (S. aureus) inhibition, single concentration confirmation. shares compounds with NadD block. purified S. aureus NadD, colorimetric enzyme assay. inhibition, % at 20 µM. 2,000 tested, 13% active. AID 624309; in the data active means inhibition mostly above about 42%, no sharp cut-off; inactive means mostly below about 42%
A number is an active result; n = inactive; u = inconclusive; x = no result given. The list is not random: actives were taken first. Their share in the collection is about 1.9%.

SMILES	TbMetRS inhib	NadD block	Pemphigus Ab inh	Rce1 inh	HCV core dimer	NadD conf
O=C1NC(=O)/C(=C/c2ccc(-c3cccc([N+](=O)[O-])c3)o2)S1	n	45.5	n	n	x	n
COc1cccc(NC(=O)CSc2nnc(CNC(=O)c3ccccc3F)o2)c1	n	n	n	n	n	x
CC1=Nn2c(nnc2C2CCCCC2)SC1	n	n	x	n	n	x
Cc1ccc(N(CC(=O)NC(C)(C)C)C(=O)CS(=O)CC(=O)Nc2ccc(F)cc2)cc1 (configuration not stated)	n	n	n	n	n	x
COc1ccc([C@H]2C(C#N)=C([S-])N[C@](C)(O)[C@@H]2[n+]2ccccc2)cc1	n	45	n	n	x	n
O=C(CNc1cccc2ccccc12)N/N=C/c1ccc([N+](=O)[O-])cc1	n	40	n	n	n	44
Cc1ccc2nc(N3C(=O)C(O)=C(C(=O)c4ccco4)C3c3ccc(C)o3)sc2c1 (configuration not stated)	n	26.1	u	n	n	n
CCCOc1ccc(C(=O)NNC(=S)NC(=O)c2cc(-c3ccccc3)nc3ccccc23)cc1	n	62.1	n	n	n	n
COc1ccc(NC2CCCN(C(=O)CCCn3cncn3)C2)cc1 (configuration not stated)	n	n	x	x	n	x
Cc1nn(C)cc1-c1cc(C(=O)O)c2ccccc2n1	n	n	n	n	n	x
CCn1nnnc1NCc1cccn1C	n	35	x	x	n	n
O=C(NCCc1c[nH]c2ccccc12)C1CCC(Cn2c(=S)[nH]c3ccccc3c2=O)CC1 (configuration not stated)	n	32.6	n	n	n	n
Cn1c(CNC(=O)c2ccc(Cl)c(Cl)c2)nnc1SCC(=O)Nc1sc2c(c1C#N)CCCC2	n	45.3	n	n	n	n
Cc1ccc2nc(SCC(=O)N3CCN(C(=O)c4ccco4)CC3)[nH]c2c1	n	n	n	n	n	x
Cc1cc(OCC(=O)Nc2ccc(N3CCCC3)cc2)cc(C)c1Cl	n	43	n	n	n	n
CCOc1ccc2nc(Cl)c(C3CC(c4ccco4)=NN3S(=O)(=O)c3ccccc3)cc2c1 (configuration not stated)	n	35.7	n	n	n	n
OCC[C@H]1C[C@@H](O)[C@H](O)[C@]2(CCc3ccccc3O2)O1	n	n	n	x	n	x
O=C1NC[C@H](Cc2ccccc2)N(C[C@@H]2CCCN2C[C@H](Cc2ccc(O)cc2)N2C[C@H](Cc3ccc(O)cc3)N(CC3CCCCC3)C(=O)C2=O)C1=O	n	32	x	x	x	n
Nc1ncnc2c1cnn2-c1ccccc1	n	n	n	n	n	x
N#C/C(=C(/O)CN1CCN(c2ccccc2F)CC1)c1nc(-c2ccccc2)cs1	n	31.3	n	n	n	n
CCc1ccc(C(=O)/C=C/c2ccc([N+](=O)[O-])o2)cc1	n	n	n	n	n	x
CCOc1ccc(-c2csc(/C(C#N)=C\c3ccc(O)c([N+](=O)[O-])c3)n2)cc1	n	48	n	n	n	n
CCNc1ccc(Br)cc(C(=O)/C=C/c2ccc(Cl)cc2)c1=O	n	44	n	n	n	n
O=C(NCCN1C(=O)S/C(=C\c2ccc(Cl)c(Cl)c2)C1=O)C1COc2ccccc2O1 (configuration not stated)	n	n	n	n	n	x
COC(=O)/C=C/COc1ccccc1[N+](=O)[O-]	n	n	n	n	n	x
N#C/C(=C\c1cccc(Oc2ccc(C(F)(F)F)cc2[N+](=O)[O-])c1)c1nc2ccccc2[nH]1	n	38.4	n	n	n	n
CS(=O)(=O)N1CCc2cc(S(=O)(=O)Nc3ccc4c(c3)OCCO4)ccc21	n	n	n	n	n	x
COc1ccc(N/C(=N/c2nc(C)cc(C)n2)NC(=O)Nc2ccc(Cl)c(Cl)c2)c(OC)c1	n	33.2	n	n	n	n
